CCR6 antag – CCR6 (human) receptor antagonism; hit rate 0.49% among 340,000; P51684; inhibition, % at 20 µM; CHO-K1 CCR6 PathHunter beta-arrestin, luminescence, CCL20-stimulated;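 active means compounds whose inhibition of the agonist-driven luminescence signal at 20 µM reaches about 50%, limit read from the data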;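 further: cells stimulated with CCL20 at 14 nM final; plate controls were DMSO with CCL20 for no effect and DMSO without agonist for full effect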
TAG inh – reduces triacylglycerol accumulation in H9c2 cells; Nile Red lipid (TAG) fluorescence; cells loaded with 200 µM oleic acid; inhibition, % at 12.5 µM; hit rate 0.66% among 230,000;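 active means pattern-corrected inhibition of lipid staining of at least 50% with the nuclear-stain viability signal not falling by more than 50%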;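 further: 0% = DMSO wells and 100% = triacsin C control wells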
EBI2 antag – blocks human EBI2 receptor beta-arrestin signaling. inhibition, % at 5 µM. hit rate 0.81% among 360,000. EBI2 beta-arrestin recruitment, luminescence, 7a,25-OHC stimulated. P32249; in the data active means inhibition above about 38%;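 further: enzyme fragment complementation signal reports receptor beta-arrestin coupling in cells; 0% = agonist plus DMSO wells and 100% = wells without agonist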
Target sequence (P32249 whole entry, looked up, the tested form may be a part): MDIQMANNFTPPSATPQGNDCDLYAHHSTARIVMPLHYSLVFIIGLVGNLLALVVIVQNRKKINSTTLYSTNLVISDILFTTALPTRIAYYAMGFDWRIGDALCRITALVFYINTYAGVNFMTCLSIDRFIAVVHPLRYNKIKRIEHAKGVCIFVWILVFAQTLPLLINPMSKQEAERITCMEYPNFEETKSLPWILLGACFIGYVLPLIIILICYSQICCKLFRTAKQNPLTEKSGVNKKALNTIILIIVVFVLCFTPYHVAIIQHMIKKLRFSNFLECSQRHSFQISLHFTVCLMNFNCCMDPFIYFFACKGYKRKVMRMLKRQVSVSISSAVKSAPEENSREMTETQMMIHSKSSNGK
APJ agonist – activates the human apelin receptor APJ. P35414. CHO-K1 APJ PathHunter beta-arrestin, luminescence; 0% DMSO wells, 100% apelin. activation, % at 20 µM. hit rate 0.11% among 330,000. AID 2520;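 active means activation more than six SD over the plate average, tested at 20 µM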;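 further: 0% = DMSO alone and 100% = apelin-13 at 10 nM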
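Test system – PathHunter CHO-K1 APJ (AGTRL-1) beta-arrestin reporter cells · Input – 1000 cells/well · Compound – single test compound dose, 20 µM final, 1% DMSO · Times – compound stimulation 90 min at 25 °C, detection 60 min · Technique – beta-gal luminescence · Read-out basis – APJ–arrestin association signal · Control set – negative DMSO alone, positive Apelin-13 at 10 nM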
APJ antag – antagonists of human APJ apelin receptor | AID 2521 | hit rate 0.32% among 330,000 | CHO-K1 APJ beta-arrestin complementation, luminescence | inhibition, % at 20 µM;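 active means inhibition above about 40% at 20 µM, limit read from the data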;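 further: cells challenged with 10 nM apelin-13 agonist together with compound; plate controls were apelin-13 plus DMSO wells for no effect and DMSO wells lacking apelin-13 for full effect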
CXCR6 inh – CXCR6 (human) receptor inhibition; O00574; CHO-K1 PathHunter CXCR6 beta-arrestin, luminescence; inhibition, % at 20 µM; hit rate 0.36% among 360,000; AID 602244; in the data active means inhibition above about 34%, passing the limit was not always enough;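 further: antagonist mode with CXCL16 agonist at 10 nM final; 0% = 10 nM CXCL16 with DMSO and 100% = unstimulated wells without agonist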
Active calls of the source: *; · = no result shown. Only some compounds are listed: those with a hit (about 1.9% of all), similar ones and a draw of the others.

SMILES	CCR6 antag	TAG inh	EBI2 antag	APJ agonist	APJ antag	CXCR6 inh
Cc1c(C(=O)NCCNc2ncc(C(F)(F)F)cc2Cl)cccc1[N+](=O)[O-]	24.1	·	9.9	-1.3	-5.2	0.5
C/C(Cl)=C\Cn1c(O)c(N=NC(N)=S)c2cc(Br)ccc21	55.1*	43.0	10.3	-8.9	33.7	33.5
C=Cc1cnc([N+](=O)[O-])n1C	·	-16.8	-0.4	·	·	-2.0
Cc1cccc(-n2nc([N+](=O)[O-])c(=NC3CCN(Cc4ccccc4)CC3)n2O)c1	0.1	17.0	-25.6	16.1*	-69.9	-13.7
CCN(CCN(C)C)C(=O)c1ccc2c(c1NCCO)C(=O)c1ccccc1C2=O	16.7	11.5	-1.1	2.4	-19.1	0.5
NC(=S)N/N=C1\CCOc2ccc(Cl)cc21	14.8	-2.1	-14.8	-2.9	-0.7	1.6
O=C(Oc1ccc(C(=S)N2CCOCC2)cc1Br)c1cc(Cl)ccc1Cl	37.5	-8.5	53.5*	-4.5	1.8	8.4
CCc1ccc(C(=O)NNc2ccc(F)cc2)cc1	16.1	-9.7	5.0	-7.9	29.7	14.2
Cc1ccc(-c2cc(-c3ccccc3)c(C#N)c(N)n2)o1	77.9*	-10.6	-4.7	-6.5	-0.2	0.6
COc1cc(NC(=O)c2ccc(-c3cccnc3)c3ccoc23)cc(OC)c1OC	·	8.5	-1.8	·	·	-5.0
CC(C)=CCN1CCN(CCC2=C(C)CCCC2(C)C)CC1CCO (centres undefined)	14.6	0.9	-4.3	-2.8	17.8	-23.4
Cc1ccc(C(=O)OCC(=O)c2ccc(S(=O)(=O)N3CCCCC3)cc2)o1	52.7*	8.8	19.8	-19.0	35.6	32.2
COc1ccc(-n2nc(C(=O)c3cccs3)cc(-c3nc4ccccc4[nH]3)c2=N)cc1	-10.8	-33.2	53.5*	-7.9	12.9	9.7
COc1ccc(C[C@H]2CN3C(=NC[C@@H]3Cc3ccccc3)N2CCNC(=O)c2ccc(C)c(Br)c2)cc1	-9.7	120.0*	14.2	8.2	7.6	-11.6
C=C(C)COc1ccc(-c2n[nH]c(C)c2-c2ccc(OC)c(OC)c2)c(O)c1	29.6	56.1*	1.8	2.0	1.2	11.7
Cc1ccc(Nc2nc(-c3cccnc3)cs2)cc1Cl	-3.9	·	48.4*	-1.3	2.2	-14.5
O=C(OCC(=O)c1ccc(S(=O)(=O)N2CCCC2)cc1)C1=COCCO1	53.2*	-11.6	1.2	-9.3	27.1	26.9
CCOC(=O)c1ccc(NC(=O)c2nc(SC)ncc2Cl)cc1	20.6	·	-9.8	-4.7	13.5	4.5
NNC(=O)c1ccc(S(=O)(=O)N2CCc3ccccc32)cc1	-4.1	10.4	-4.0	6.5	-15.0	21.5
COC(=O)N/N=C/c1cc(N=Nc2ccccc2Cl)ccc1O	58.0*	0.2	1.0	-5.5	11.1	32.1
COC(=O)c1[nH]c2cc(C)ccc2c1NC(=O)CN1CCOCC1	9.0	6.8	-5.3	1.5	12.9	-0.1
CCc1nn(CC(=O)NCCC2=CCCCC2)c(=O)c2cc3cc(F)ccc3n12	2.8	·	-3.1	-0.5	-5.6	3.2
CN(C)CCNc1ccc2ncn3c4ccc(O)cc4c(=O)c1c23	13.1	74.7*	-8.9	·	·	-2.5
COc1cc(C)c(CN2CCN(CC(=O)Nc3ccccc3C(=O)NC3CC3)CC2)cc1OC	6.8	3.7	8.9	-3.0	14.3	-0.6
CCC(C)(C)c1ccc(Oc2ccc(N)cc2)cc1	21.4	69.0*	21.6	·	·	-5.8
SMILES	CCR6 antag	TAG inh	EBI2 antag	APJ agonist	APJ antag	CXCR6 inh
Cc1cccc(NC(=O)Oc2ccc(Cl)c3cccnc23)c1	·	-17.0	11.0	·	·	45.7*
CCN1CCN(c2ccc(NC(=O)CC3OC(=O)c4ccccc43)cc2C)CC1 (centres undefined)	·	12.7	-13.4	·	·	-1.6
COc1cccc(/C=N/n2c(C3CCCCC3)n[nH]c2=S)c1	21.4	·	-4.6	-1.6	18.1	4.7
CCN(CC)c1ccc(/C=C(\C#N)C(N)=O)cc1	15.0	17.4	0.0	·	·	-1.4
C[C@@H]1CN([C@H](C)CO)S(=O)(=O)c2ccc(Br)cc2O[C@H]1CN(C)C(=O)Cc1ccccn1	·	-29.7	-8.5	·	·	-4.8
CC(C)C[C@H]1CN(CCCC[C@H]2CNC(=O)C(=O)N2CCc2ccccc2)C(=O)C(=O)N1CC1CCCCC1	·	·	-6.3	·	·	-4.6
O=C(N/N=C/c1cn(-c2ccccc2)nc1-c1cccs1)c1ccncc1	53.3*	7.6	8.2	-0.1	-14.0	8.3
O=C(NC1CCCC1)C(c1ccccc1)n1c(Cc2cc(F)cc(F)c2)nc2ccccc21 (centres undefined)	·	·	6.8	·	·	·
NC(=O)C1=CC2C3C=CC2(O)C(=O)OC3O1 (centres undefined)	3.0	27.2	-3.5	·	·	-3.6
C#CC(=O)N(c1cc(OC)ccc1OC)C(C(=O)NC1CCCC1)c1cccs1 (centres undefined)	12.3	·	50.2*	1.7	12.2	13.0
CC1=CN2C(=N)/C(=C/c3ccc(Sc4ccc(Cl)cc4)o3)C(=O)N=C2S1	52.5*	·	3.3	-2.6	20.1	19.0
Cc1ccc(-c2nc3cnccn3c2Nc2c(C)cccc2C)o1	66.8*	-7.1	5.0	2.2	-15.9	30.7
O=C(Cc1ccc(Cl)cc1)OCC(=O)N1CCCCCC1	5.2	-17.7	10.3	-3.7	5.5	-3.0
COc1ccc(NC(=O)c2cc3c(-c4ccc(OC)c(OC)c4)nn(C)c3s2)cc1OC	-15.2	79.1*	-5.0	8.8	0.5	1.9
CCN(CC)c1ccc(/C=C(\C#N)C(=O)c2ccc(Br)cc2)cc1	32.4	0.7	45.1*	·	·	29.5
C(=N\Nc1nc(-c2ccccc2)cs1)/c1ccco1	-18.4	·	-14.4	10.3*	-53.7	-16.3
Cc1ccc(C(=O)/C=C/C(=O)c2ccc(C)cc2)cc1	99.7*	10.4	28.0	-4.0	32.7	91.7*
CC(C)(C)S(=O)(=O)N1C[C@H]2CC/C=C\C/C=C\2[C@@H]1CCO	·	-3.3	-1.5	·	·	-5.0
CN(C(=O)c1cccc(NC(=O)Cc2ccc(NC(=O)C3CCN(S(=O)(=O)c4cccc([N+](=O)[O-])c4)CC3)cc2)c1)C1CCCC1	2.3	9.7	36.3	·	·	-4.4
CCn1c(=O)cc(OCC(=O)NCc2cccs2)c2ccccc21	17.7	20.1	0.6	-2.2	2.8	8.6
COc1cc(OC)c(-c2c3cc(O)c(=O)cc-3oc3cc(O)c(O)cc23)cc1OC	64.3*	·	1.0	-5.9	29.5	32.0
CCCCN(C(=O)CSCC(=O)Nc1ccc(C)cc1)c1c(N)n(CCCC)c(=O)[nH]c1=O	0.9	7.7	-5.0	5.6	14.9	12.5
